Calls of active or inactive are those of the source. The rule behind the calls is not given here.
Assays:
[1] = molecular target: T1, Mas-related G-protein coupled receptor member X1 (Homo sapiens, UniProt Q96LB2); experiment: Agonist activity at human MrgprX1 expressed in HEK293 cells incubated for 2 mins by Fluo4AM dye based FLIPR assay relative to BAM8-22; assay type: cell-based
How it was run: (§1)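 HEK293 cells stably expressing human MrgprX1 were plated at 25,000/well and grown 2 days. They were loaded with 2 μM Fluo-4 AM plus 1% Trypan Red in HBSS for 50 min at 37°C, then equilibrated 10 min at room temperature. Serially diluted compounds in HBSS were added, with BAM8-22 as positive control. FLIPR imaging ran 2 min, read as max–min fluorescence. EC50 is mean ± SD of ≥4 experiments.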

[2] = molecular target: T1, Mas-related G-protein coupled receptor member X1; experiment: Agonist activity at human MrgprX1 expressed in HEK293 cells incubated for 2 mins by Fluo4AM dye based FLIPR assay; assay type: cell-based; how it was run: as §1
[3] = Half life in mouse liver microsomes; assay type: ADME, Microsome
[4] = molecular target: T2, Mas-related G-protein coupled receptor member X1 (Mus musculus) (UniProt Q8CIP3); experiment: Agonist activity at mouse MRGPRC11 expressed in KNRK cells at 40 uM by Fura2-AM dye based FLIPR assay; assay type: cell-based
T2 sequence (whole entry): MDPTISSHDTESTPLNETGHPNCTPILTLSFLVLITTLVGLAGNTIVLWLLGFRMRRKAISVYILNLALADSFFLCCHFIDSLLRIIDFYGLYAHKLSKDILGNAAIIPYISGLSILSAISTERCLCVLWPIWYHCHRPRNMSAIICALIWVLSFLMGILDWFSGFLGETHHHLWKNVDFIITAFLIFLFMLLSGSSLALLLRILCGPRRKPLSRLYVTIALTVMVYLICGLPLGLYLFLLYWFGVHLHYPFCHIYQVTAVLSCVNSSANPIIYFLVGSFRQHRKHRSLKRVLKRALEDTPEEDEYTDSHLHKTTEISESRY

[5] = molecular target: Delta-type opioid receptor (Rattus norvegicus, UniProt P33533); experiment: Displacement of [3H]DADLE from delta opioid receptor in rat brain after 60 mins by liquid scintillation counting method; assay type: tissue-based
[6] = molecular target: Mu-type opioid receptor (Rattus norvegicus, UniProt P33535); experiment: Displacement of [3H]DAMGO from mu opioid receptor in rat brain after 60 mins by liquid scintillation counting method; assay type: tissue-based
[7] = molecular target: Kappa-type opioid receptor (Rattus norvegicus, UniProt P34975); experiment: Displacement of [3H]U-69,593 from kappa opioid receptor in rat brain after 60 mins by liquid scintillation counting method; assay type: tissue-based
[8] = Selectivity index, ratio of Ki for displacement of [3H]DADLE from delta opioid receptor in rat brain after 60 mins by liquid scintillation counting method to EC50 for agonist activity at human MrgprX1 expressed in HEK293 cells incubated for 2 mins by Fluo4AM dye based FLIPR assay; assay type: cell-based
[9] = Selectivity index, ratio of Ki for displacement of [3H]DAMGO from mu opioid receptor in rat brain after 60 mins by liquid scintillation counting method to EC50 for agonist activity at human MrgprX1 expressed in HEK293 cells incubated for 2 mins by Fluo4AM dye based FLIPR assay; assay type: cell-based
[10] = Selectivity index, ratio of Ki for [3H]U-69,593 from kappa opioid receptor in rat brain after 60 mins by liquid scintillation counting method to EC50 for agonist activity at human MrgprX1 expressed in HEK293 cells incubated for 2 mins by Fluo4AM dye based FLIPR assay; assay type: cell-based
[11] = AUC in CD1 mouse plasma at 10 mg/kg, iv administered as single dose by LC-MS/MS analysis; assay type: ADME, organism-based; conditions: in vivo
How it was run: (§2)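 Male CD1 mice (25–30 g) received a single 10 mg/kg iv dose, n=3 per time point, and were killed by CO2 at set times. Plasma came from cardiac-puncture blood spun at 3,000 g for 15 min. Spinal cords were flash frozen. Samples were extracted in acetonitrile with losartan internal standard and quantified by LC/MS/MS. Calibration covered 0.01–10 nmol/mL, built with 1/x-weighted linear regression in naive matrix.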

[12] = AUC in CD1 mouse spinal cord at 10 mg/kg, iv administered as single dose by LC-MS/MS analysis; assay type: ADME, organism-based; conditions: in vivo; how it was run: as §2
[13] = Ratio of AUC in spinal cord to AUC in plasma of CD1 mouse at 10 mg/kg, iv administered as single dose by LC-MS/MS analysis; assay type: ADME, organism-based; how it was run: as §2
[14] = Half life in CD1 mouse at 10 mg/kg, iv administered as single dose by LC-MS/MS analysis; assay type: ADME, organism-based; conditions: in vivo; how it was run: as §2
[15] = molecular target: T1, Mas-related G-protein coupled receptor member X1; experiment: Agonist activity at human MRGPRX1 in DRG neurons obtained from humanized MrgprX1 mouse assessed as inhibition of high-voltage-activated Ca2+ currents 10 uM at -80 mV holding potential; assay type: functional
How it was run: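 DRG neurons from 3–4-week-old humanized MrgprX1 mice were dispase/collagenase-dissociated, cultured with NGF and GDNF, and used after 20–40 h. Whole-cell patch clamp was done in Ba2+/NMDG extracellular solution, pH 7.4, at 21–23°C. Cells were held at −80 mV, stepped to −40 mV, then −60 mV, then −10 mV for 40 ms to evoke HVA currents. Compound was bath-applied; P/4 leak subtraction.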

[16] = molecular target: T1, Mas-related G-protein coupled receptor member X1; experiment: Agonist activity at human MrgprX1 expressed in HEK293 cells up to 100 uM incubated for 2 mins by Fluo4AM dye based FLIPR assay relative to BAM8-22; assay type: cell-based; how it was run: as §1
[17] = molecular target: T1, Mas-related G-protein coupled receptor member X1; experiment: Agonist activity at human MRGPRX1 in DRG neurons obtained from humanized MrgprX1 mouse assessed as inhibition of high-voltage-activated Ca2+ currents 5 uM at -80 mV holding potential; assay type: functional
How it was run: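 DRG neurons from 3–4-week-old MrgprX1 mice, enzyme-dissociated, cultured with NGF and GDNF and used at 20–40 h. Whole-cell patch clamp of MrgprA3-GFP neurons at 21–23 °C in NMDG-Cl/5 mM BaCl2 bath, pH 7.4. Holding −80 mV, step to −40 mV 20 ms, −60 mV 20 ms, then −10 mV 40 ms evoking HVA current. P/4 leak subtraction. Currents compared before/after bath application.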

T1 sequence (Q96LB2 whole entry): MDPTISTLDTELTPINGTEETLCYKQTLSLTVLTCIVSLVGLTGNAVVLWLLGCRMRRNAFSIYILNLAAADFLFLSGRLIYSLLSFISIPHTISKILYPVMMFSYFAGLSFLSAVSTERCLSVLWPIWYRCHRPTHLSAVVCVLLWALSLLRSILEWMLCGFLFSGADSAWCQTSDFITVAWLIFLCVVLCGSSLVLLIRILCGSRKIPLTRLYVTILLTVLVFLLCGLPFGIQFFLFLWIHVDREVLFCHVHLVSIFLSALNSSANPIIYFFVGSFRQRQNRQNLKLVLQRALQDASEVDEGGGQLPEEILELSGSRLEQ
Delta-type opioid receptor, sequence (P33533 whole entry): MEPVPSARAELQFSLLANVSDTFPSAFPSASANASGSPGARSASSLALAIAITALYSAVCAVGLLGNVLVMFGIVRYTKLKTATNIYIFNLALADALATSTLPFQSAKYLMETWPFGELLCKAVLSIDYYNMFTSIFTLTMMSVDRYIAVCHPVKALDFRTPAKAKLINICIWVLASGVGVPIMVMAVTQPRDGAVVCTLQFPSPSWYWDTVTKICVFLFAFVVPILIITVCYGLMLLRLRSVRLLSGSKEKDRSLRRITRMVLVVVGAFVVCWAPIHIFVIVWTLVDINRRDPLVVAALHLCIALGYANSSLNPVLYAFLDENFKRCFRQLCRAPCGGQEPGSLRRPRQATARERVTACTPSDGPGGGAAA
Kappa-type opioid receptor, sequence (P34975 whole entry): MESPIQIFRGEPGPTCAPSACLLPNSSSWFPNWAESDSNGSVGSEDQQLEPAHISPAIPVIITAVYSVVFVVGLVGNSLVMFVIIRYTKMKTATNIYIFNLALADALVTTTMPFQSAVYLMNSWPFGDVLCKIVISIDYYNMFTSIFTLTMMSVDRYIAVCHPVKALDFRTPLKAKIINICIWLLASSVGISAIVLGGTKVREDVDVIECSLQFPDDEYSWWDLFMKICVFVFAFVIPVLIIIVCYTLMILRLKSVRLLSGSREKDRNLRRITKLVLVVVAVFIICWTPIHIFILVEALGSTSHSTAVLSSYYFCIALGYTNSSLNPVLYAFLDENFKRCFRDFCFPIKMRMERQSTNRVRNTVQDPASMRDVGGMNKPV
Mu-type opioid receptor, sequence (P33535 whole entry): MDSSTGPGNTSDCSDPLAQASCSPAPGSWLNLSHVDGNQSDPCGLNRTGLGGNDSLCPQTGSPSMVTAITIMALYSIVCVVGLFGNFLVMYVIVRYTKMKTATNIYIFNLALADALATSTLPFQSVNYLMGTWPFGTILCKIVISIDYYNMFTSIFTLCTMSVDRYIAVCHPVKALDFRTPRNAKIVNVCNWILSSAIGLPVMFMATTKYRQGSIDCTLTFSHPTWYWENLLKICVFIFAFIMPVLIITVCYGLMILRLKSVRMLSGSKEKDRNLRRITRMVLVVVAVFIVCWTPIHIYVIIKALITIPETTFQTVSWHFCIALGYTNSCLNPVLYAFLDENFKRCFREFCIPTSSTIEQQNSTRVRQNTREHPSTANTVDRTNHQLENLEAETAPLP

| Emax [1] [%] | EC50 [2] [µM] | Molecule | other results |
| --- | --- | --- | --- |
| > 95 | 0.16 | Cc1ccc(S(=O)(=O)Nc2ccc(C)cc2Oc2ccc(C(=N)N)cc2)cc1 |  |
| > 95 | 0.05 | COc1ccccc1S(=O)(=O)Nc1ccc(C)cc1Oc1ccc2c(N)nccc2c1 | half-life [3]: < 15 min; Activity [4]: inactive; Ki [5]: 2.47 µM; Ki [6]: 3.73 µM; Ki [7]: 12.1 µM; Ratio [8]: 50; Ratio [9]: 75; Ratio [10]: 242; AUC [11]: 900 nM·h; AUC [12]: 5.66 nmol·h/g; Kp [13]: 6.3; half-life [14]: 19.8 min |
| > 95 | 23 | COc1ccccc1S(=O)(=O)Nc1ccc(C)cc1Oc1ccccc1C(=N)N |  |
| > 95 | 0.15 | Cc1ccc(NS(=O)(=O)c2ccccc2OC(F)(F)F)c(Oc2ccc(C(=N)N)cc2)c1 |  |
| > 95 | 3.3 | COc1cc(CNc2cccc(C(=N)N)c2)ccc1OCc1ccccc1 |  |
| > 95 | 5.2 | N=C(N)c1ccc(NCc2ccc(OCc3ccccc3)cc2)cc1 |  |
| > 95 | 2.2 | CCCCS(=O)(=O)Nc1ccc(C)cc1Oc1ccc(C(=N)N)cc1 |  |
| > 95 | 0.51 | COc1cc(CNc2ccc(C(=N)N)cc2)ccc1OCc1ccccc1 | inhibition [15]: Active |
|  | > 100 | COc1cc(CNc2ccccc2C(=N)N)ccc1OCc1ccccc1 | Activity [16]: inactive; inhibition [15]: inactive |
| > 95 | 0.68 | COc1cc(CNc2ccc(C(=N)N)cc2)ccc1OCc1ccc(-n2cccc2)cc1 |  |
| > 95 | 2.1 | Cc1ccc(NS(=O)(=O)c2ccc(F)cc2)c(Oc2ccc(C(=N)N)cc2)c1 |  |
| > 95 | 3.7 | COc1cc(CNc2ccc3c(N)nccc3c2)ccc1OCc1ccccc1 |  |
|  |  | H-VGRPEWWMDYQKRYG-OH | inhibition [17]: Active |
| > 95 | 0.1 | COc1ccccc1S(=O)(=O)Nc1ccc(C)cc1Oc1ccc(C(=N)N)cc1 | Ki [5]: 0.22 µM; Ki [6]: 0.0727 µM; Ki [7]: 1.43 µM |
| > 95 | 5.2 | COc1cc(CNc2ccc(C(=N)N)cc2)ccc1OCc1cccnc1 |  |
| > 95 | 0.92 | CCCCS(=O)(=O)Nc1cc(C)ccc1Oc1ccc(C(=N)N)cc1 |  |
|  | > 100 | COc1ccccc1S(=O)(=O)Nc1ccc(C)cc1Oc1ccc2sc(N)nc2c1 | Activity [16]: inactive |
| > 95 | 0.3 | CCCCS(=O)(=O)Nc1ccccc1Oc1ccc(C(=N)N)cc1 |  |
| > 95 | 1.9 | COc1cc(CNc2ccc(C(=N)N)cc2)ccc1OCCC(C)C |  |
| > 95 | 3.6 | COc1ccccc1S(=O)(=O)Nc1ccc(C)cc1Oc1cccc(C(=N)N)c1 |  |
| > 95 | 0.29 | COc1cc(CNc2ccc(C(=N)N)cc2)ccc1OCc1ccsc1 |  |

— ChEMBL document CHEMBL4334491, “Discovery of Benzamidine- and 1-Aminoisoquinoline-Based Human MAS-Related G-Protein-Coupled Receptor X1 (MRGPRX1) Agonists” (J Med Chem, 2019)
